These results are taken from ChEMBL document CHEMBL3400126, “Benzo-fused lactams from a diversity-oriented synthesis (DOS) library as inhibitors of scavenger receptor BI (SR-BI)-mediated lipid uptake” (Bioorg Med Chem Lett, 2015).

The target of data set [1] is T1, Scavenger receptor class B member 1 (Mus musculus, UniProt Q61009).
T1 sequence (Q61009 whole entry): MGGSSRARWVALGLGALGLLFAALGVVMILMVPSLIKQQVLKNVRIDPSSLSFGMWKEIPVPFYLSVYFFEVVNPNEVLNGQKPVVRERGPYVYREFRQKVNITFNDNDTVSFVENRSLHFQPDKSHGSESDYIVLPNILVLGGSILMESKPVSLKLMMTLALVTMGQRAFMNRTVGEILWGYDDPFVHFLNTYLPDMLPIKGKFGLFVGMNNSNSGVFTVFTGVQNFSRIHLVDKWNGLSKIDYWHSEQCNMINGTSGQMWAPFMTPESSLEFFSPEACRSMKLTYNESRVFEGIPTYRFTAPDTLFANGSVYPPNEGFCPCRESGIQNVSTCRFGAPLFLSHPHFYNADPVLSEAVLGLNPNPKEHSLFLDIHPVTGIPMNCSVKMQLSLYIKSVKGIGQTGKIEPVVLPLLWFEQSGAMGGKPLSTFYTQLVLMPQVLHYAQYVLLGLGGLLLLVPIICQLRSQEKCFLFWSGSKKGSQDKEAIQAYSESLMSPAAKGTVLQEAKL
Kind of data set: Inhibition of mouse SR-B1 overexpressed in CHO cells assessed as inhibition of transfer of the fluorescent lipid DiI from HDL particles to cells after 3 hrs. The class given is cell-based. The essentials:
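Primary assay: uptake of fluorescent lipid DiI from DiI-labeled HDL particles into IdlA[mSR-BI] cells, i.e. CHO cells overexpressing mouse SR-BI. Read-out is cell-associated DiI fluorescence. Compounds that quenched DiI-HDL fluorescence in a dose-dependent manner were excluded by counterscreen. 1 μM BLT-1 served as positive control.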

The subject of data set [2] is CHO. Kind of data set: Cytotoxicity against CHO cells after 24 hrs by CellTiterGlo assay. The class given is cell-based, Cricetulus griseus. The note with it: chinese hamster. The essentials:
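IdlA[mSR-BI] cells (CHO overexpressing mouse SR-BI) incubated with compound for 24 h; cellular ATP levels read by CellTiter-Glo luminescence.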

Bounds are passed on as bounds.

Take `COc1ccc(S(=O)(=O)N(C)C[C@@H]2Oc3ccc(NC(=O)Cc4cn(C)c5ccccc45)cc3C(=O)N([C@H](C)CO)C[C@H]2C)cc1`: the IC50 in data set [1] was found to be 2000 nM. For the same molecule, the Activity entry in data set [2] is “Non-toxic”.

For `C[C@@H]1CN([C@H](C)CO)C(=O)c2cc(NC(=O)Cc3cn(C)c4ccccc34)ccc2O[C@H]1CN(C)Cc1ccc(C(F)(F)F)cc1`, in data set [1], the IC50 was 650 nM. Besides, the Activity entry in data set [2] was “Non-toxic”.

Regarding `C[C@@H]1CN([C@H](C)CO)C(=O)c2cc(NC(=O)Cc3cn(C)c4ccccc34)ccc2O[C@H]1CN(C)Cc1ccncc1`, in data set [1], the IC50 was determined as 1300 nM. Further, the Activity entry in data set [2] is “Non-toxic”.

As to `C[C@@H]1CN([C@H](C)CO)C(=O)c2cc(NC(=O)Cc3cn(C)c4ccccc34)ccc2O[C@H]1CN(C)S(=O)(=O)c1cccs1`, in data set [1], the IC50 worked out at 2400 nM. Moreover, the Activity result in data set [2] was “Non-toxic”.

With `COc1ccc(NC(=O)Nc2ccc3c(c2)C(=O)N([C@H](C)CO)C[C@@H](C)[C@H](CN(C)S(=O)(=O)c2ccc(Cl)cc2)O3)cc1`, in data set [1], the IC50 is 300 nM. For the same molecule, the Activity entry in data set [2] was “Non-toxic”.

Take `C[C@H]1CN([C@@H](C)CO)C(=O)c2cc(NC(=O)Cc3cn(C)c4ccccc34)ccc2O[C@H]1CN(C)S(=O)(=O)c1ccc(Cl)cc1`: in data set [1], the IC50 was 12300 nM. The Activity entry in data set [2] was “Non-toxic”.

In the case of `C[C@@H]1CN([C@H](C)CO)C(=O)c2cc(NC(=O)C3CCCCC3)ccc2O[C@H]1CN(C)C(=O)c1ccc(Cl)cc1`, the IC50 in data set [1] is over 25000 nM. Further, the Activity entry in data set [2] is on record as “Non-toxic”.

With `C[C@@H]1CN([C@H](C)CO)C(=O)c2cc(NC(=O)Cc3cn(C)c4ccccc34)ccc2O[C@H]1CN(C)Cc1ccc(Cl)c(Cl)c1`, the IC50 in data set [1] is over 25000 nM. Also, the Activity result in data set [2] is recorded as “Non-toxic”.

For the molecule `C[C@@H]1CN([C@H](C)CO)C(=O)c2cc(NC(=O)Cc3cn(C)c4ccccc34)ccc2O[C@H]1CN(C)C(=O)NC1CCCCC1`, in data set [1], the IC50 is 9200 nM. For the same molecule, the Activity entry in data set [2] is recorded as “Non-toxic”.

For the molecule `C[C@@H]1CN([C@H](C)CO)C(=O)c2cc(NS(=O)(=O)c3ccccc3)ccc2O[C@H]1CN(C)S(=O)(=O)c1ccc(Cl)cc1`, in data set [1], the IC50 was 3200 nM. Besides, the Activity result in data set [2] was “Non-toxic”.

As to `C[C@@H]1CN([C@H](C)CO)C(=O)c2cc(N(C)C)ccc2O[C@H]1CN(C)S(=O)(=O)c1ccc(Cl)cc1`, in data set [1], the IC50 was found to be 630 nM. The Activity result in data set [2] is reported as “Non-toxic”.

Take `C[C@@H]1CN([C@H](C)CO)C(=O)c2cc(NC(=O)Cc3cn(C)c4ccccc34)ccc2O[C@H]1CN(C)S(=O)(=O)c1ccc(F)cc1`: in data set [1], the IC50 was 560 nM. Further, the Activity result in data set [2] is listed as “Non-toxic”.

As to `C[C@@H]1CN([C@H](C)CO)C(=O)c2cc(NC(=O)Cc3cn(C)c4ccccc34)ccc2O[C@H]1CN(C)C(=O)Nc1ccccc1`, the IC50 in data set [1] came out at 4900 nM. For the same molecule, in data set [2], the Activity entry is given as “Non-toxic”.

As to `C[C@@H]1CN([C@H](C)CO)C(=O)c2cc(NC(=O)Cc3cn(C)c4ccccc34)ccc2O[C@H]1CN(C)Cc1ccc2c(c1)OCO2`, in data set [1], the IC50 worked out at 890 nM. Further, the Activity entry in data set [2] is “Non-toxic”.

As to `C[C@@H]1CN([C@H](C)CO)C(=O)c2cc(NC(=O)C3CCCCC3)ccc2O[C@H]1CN(C)S(=O)(=O)c1ccc(Cl)cc1`, the IC50 in data set [1] worked out at 54 nM. Also, the Activity result in data set [2] is reported as “Non-toxic”.

In the case of `Cc1noc(C)c1NC(=O)Nc1ccc2c(c1)C(=O)N([C@H](C)CO)C[C@@H](C)[C@H](CN(C)S(=O)(=O)c1ccc(Cl)cc1)O2`, in data set [1], the half-maximal inhibitory concentration (IC50) was found to be 7100 nM. In addition, in data set [2], the Activity entry was “Non-toxic”.

Consider `C[C@@H]1CN([C@H](C)CO)C(=O)c2cc(NS(C)(=O)=O)ccc2O[C@H]1CN(C)S(=O)(=O)c1ccc(Cl)cc1`, for which the IC50 in data set [1] came to 1600 nM. For the same molecule, in data set [2], the Activity entry is “Non-toxic”.

With `C[C@@H]1CN([C@H](C)CO)C(=O)c2cc(NC(=O)Cc3cn(C)c4ccccc34)ccc2O[C@H]1CN(C)S(=O)(=O)c1ccccc1`, the IC50 in data set [1] worked out at 220 nM. In data set [2], the Activity result is reported as “Non-toxic”.

As for `COc1ccc(CN(C)C[C@@H]2Oc3ccc(NC(=O)Cc4cn(C)c5ccccc45)cc3C(=O)N([C@H](C)CO)C[C@H]2C)cc1`, the IC50 in data set [1] is 2600 nM. For the same molecule, the Activity entry in data set [2] was “Non-toxic”.

Take `C[C@H]1CN([C@@H](C)CO)C(=O)c2cc(NC(=O)Cc3cn(C)c4ccccc34)ccc2O[C@@H]1CN(C)S(=O)(=O)c1ccc(Cl)cc1`: the IC50 in data set [1] came to 17400 nM. Also, the Activity result in data set [2] is “Non-toxic”.

Turning to `C[C@@H]1CN([C@H](C)CO)C(=O)c2cc(NC(=O)Nc3ccc(F)cc3)ccc2O[C@H]1CN(C)S(=O)(=O)c1ccc(Cl)cc1`, in data set [1], the IC50 is 92 nM. In addition, the Activity entry in data set [2] is “Non-toxic”.

For the molecule `C[C@@H]1CN([C@H](C)CO)C(=O)c2cc(NC(=O)Cc3cn(C)c4ccccc34)ccc2O[C@H]1CN(C)Cc1ccccc1`, the IC50 in data set [1] was found to be 1600 nM. For the same molecule, the Activity result in data set [2] is reported as “Non-toxic”.

On to `C[C@@H]1CN([C@@H](C)CO)C(=O)c2cc(NC(=O)Cc3cn(C)c4ccccc34)ccc2O[C@H]1CN(C)S(=O)(=O)c1ccc(Cl)cc1`, for which the IC50 in data set [1] turned out to be 910 nM. Also, the Activity entry in data set [2] was “Non-toxic”.

As to `C[C@@H]1CN([C@H](C)CO)C(=O)c2cc(NC(=O)C3CCOCC3)ccc2O[C@H]1CN(C)S(=O)(=O)c1ccc(Cl)cc1`, the IC50 in data set [1] was over 25000 nM. In data set [2], the Activity entry was “Non-toxic”.

As to `C[C@@H]1CN([C@H](C)CO)C(=O)c2cc(NC(=O)C3CCCCC3)ccc2O[C@H]1CN(C)S(=O)(=O)c1ccccc1Cl`, the IC50 in data set [1] is 180 nM. In data set [2], the Activity entry is reported as “Non-toxic”.

Take `C[C@@H]1CN([C@@H](C)CO)C(=O)c2cc(NC(=O)Cc3cn(C)c4ccccc34)ccc2O[C@@H]1CN(C)S(=O)(=O)c1ccc(Cl)cc1`: the IC50 in data set [1] was 10000 nM. Also, in data set [2], the Activity entry is on record as “Non-toxic”.

As for `C[C@@H]1CN([C@H](C)CN(C)C)C(=O)c2cc(NC(=O)Cc3cn(C)c4ccccc34)ccc2O[C@H]1CN(C)S(=O)(=O)c1ccc(Cl)cc1`, the IC50 in data set [1] is over 25000 nM. In data set [2], the Activity entry is “Non-toxic”.

As for `C[C@@H]1CN([C@H](C)CO)C(=O)c2cc(NC(=O)CCC(F)(F)F)ccc2O[C@H]1CN(C)S(=O)(=O)c1ccc(Cl)cc1`, the IC50 in data set [1] came out at 260 nM. Besides, the Activity result in data set [2] was “Non-toxic”.

As to `C[C@@H]1CN([C@H](C)CO)C(=O)c2cc(NC(=O)Cc3cn(C)c4ccccc34)ccc2O[C@H]1CN(C)C`, the IC50 in data set [1] turned out to be 18000 nM. The Activity entry in data set [2] was “Non-toxic”.

Turning to `C[C@@H]1CN([C@H](C)CO)C(=O)c2cc(NC(=O)CCN3CCOCC3)ccc2O[C@H]1CN(C)S(=O)(=O)c1ccc(Cl)cc1`, the IC50 in data set [1] is 5000 nM. Further, the Activity entry in data set [2] was “Non-toxic”.

For `CC(C)NC(=O)Nc1ccc2c(c1)C(=O)N(C(C)C)C[C@@H](C)[C@H](CN(C)S(=O)(=O)c1ccc(Cl)cc1)O2`, the IC50 in data set [1] was found to be 9900 nM. In data set [2], the Activity result was “Non-toxic”.

For the molecule `C[C@@H]1CN([C@H](C)CN)C(=O)c2cc(NC(=O)Cc3cn(C)c4ccccc34)ccc2O[C@H]1CN(C)S(=O)(=O)c1ccc(Cl)cc1`, the IC50 in data set [1] was over 25000 nM. Further, the Activity entry in data set [2] is given as “Non-toxic”.

`C[C@@H]1CN([C@H](C)CO)C(=O)c2cc(NS(=O)(=O)c3ccc(F)cc3)ccc2O[C@H]1CN(C)S(=O)(=O)c1ccc(Cl)cc1`: the IC50 in data set [1] came to 14000 nM. Moreover, the Activity entry in data set [2] is listed as “Non-toxic”.

Consider `C[C@@H]1CN([C@H](C)CO)C(=O)c2cc(NC(=O)Nc3ccccc3)ccc2O[C@H]1CN(C)S(=O)(=O)c1ccc(Cl)cc1`, for which, in data set [1], the IC50 is over 25000 nM. Moreover, the Activity result in data set [2] is listed as “Non-toxic”.

`C[C@@H]1CN([C@H](C)CO)C(=O)c2cc(NC(=O)C3CC3)ccc2O[C@H]1CN(C)S(=O)(=O)c1ccc(Cl)cc1`: the half-maximal inhibitory concentration (IC50) in data set [1] worked out at 2100 nM. Further, the Activity entry in data set [2] is recorded as “Non-toxic”.

In the case of `Cc1noc(C)c1S(=O)(=O)Nc1ccc2c(c1)C(=O)N([C@H](C)CO)C[C@@H](C)[C@H](CN(C)S(=O)(=O)c1ccc(Cl)cc1)O2`, in data set [1], the IC50 came out at 190 nM. The Activity entry in data set [2] is “Non-toxic”.

For `C[C@@H]1CN([C@H](C)CO)C(=O)c2cc(NC(=O)Cc3cn(C)c4ccccc34)ccc2O[C@@H]1CN(C)S(=O)(=O)c1ccc(Cl)cc1`, the Activity entry in data set [2] is listed as “Non-toxic”.

With `C[C@@H]1CN([C@H](C)CO)C(=O)c2cc(NC(=O)C3CCCCC3)ccc2O[C@H]1CN(C)S(=O)(=O)c1cccc(Cl)c1`, in data set [2], the Activity result is “Non-toxic”.

On to `COC[C@@H](C)N1C[C@@H](C)[C@H](CN(C)S(=O)(=O)c2ccc(Cl)cc2)Oc2ccc(NC(=O)NC(C)C)cc2C1=O`, for which the IC50 in data set [1] worked out at 8000 nM. The Activity entry in data set [2] is reported as “Non-toxic”.

With `CNC[C@@H]1Oc2ccc(NC(=O)Cc3cn(C)c4ccccc34)cc2C(=O)N([C@H](C)CO)C[C@H]1C`, the IC50 in data set [1] is over 25000 nM. Further, the Activity entry in data set [2] is “Non-toxic”.

Take `C[C@H](CO)N1C[C@H](C)[C@H](CN(C)S(=O)(=O)c2ccc(Cl)cc2)Oc2ccc(NC(=O)Cc3cn(C)c4ccccc34)cc2C1=O`: in data set [1], the IC50 was over 25000 nM. The Activity entry in data set [2] is “Non-toxic”.

With `C[C@@H]1CN([C@H](C)CO)C(=O)c2cc(NC(=O)Cn3cnnn3)ccc2O[C@H]1CN(C)S(=O)(=O)c1ccc(Cl)cc1`, the IC50 in data set [1] is 10000 nM. Besides, the Activity result in data set [2] is recorded as “Non-toxic”.
